# In ChEMBL document CHEMBL4513216, “Probing the Open Global Health Chemical Diversity Library for Multistage-Active Starting Points for Next-Generation Antimalarials” (ACS Infect Dis, 2020):
# Assay: Toxicity liver stage against HepG2, at 10uM
# Assay type: cell-based
# Design: test concentration 10 uM, cell line HepG2-A16-CD81EGFP
# Conditions: human, HepG2-A16-CD81EGFP cells; read-out: INHIBITION
# Method in brief: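 Uninfected HepG2-A16-CD81EGFP cells, 3 × 10^3 per well, 1536-well, plated on prespotted compound at 10 μM final, parasite-free screening media added to match infected plates; puromycin 10 μM positive, DMSO 0.5% negative; run in parallel with 48 h PbLuc assay at 37 °C, 5% CO2; viability by CellTiter-Glo luminescence, normalized to controls.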
row,SMILES,cytotoxicity at 10 µM [%]
1,CCn1cc(Cn2cc(Cl)c(N)n2)c(C)n1,-6.56
2,CO[C@H]1CN(C(=O)OC(C)(C)C)CC1NCc1ccco1 (stereo not given in full),-46.9
3,COc1ccccc1-c1ccccc1CC1(C(=O)O)CCNCC1,-0.782
4,N#Cc1ncn(CCS(=O)(=O)c2ccc(Br)cc2)n1,-17.2
5,CNC(=O)C1Cn2ccnc2C2(CCN(Cc3csc(C)n3)CC2)O1 (stereo not given),-151
6,Cc1cnn(CCC(=O)N2CCN(C(=O)C3CC3)[C@@H]3CS(=O)(=O)C[C@@H]32)c1,0.168
7,Cc1cccc(C(=O)N2CCC3(CC2)CC(c2cnn(C)c2)CO3)c1 (stereo not given),-78.7
8,CSc1ccc(-c2nc(CN3CCCC(CNC(C)=O)C3)c(C)o2)cc1 (stereo not given),2.32
9,O=C(CCC(=O)N1CCNC(=O)C1c1cccc(F)c1)NC1CCCC1 (stereo not given),2.68
10,CCc1ncc(C(=O)NCCN2CCNC2=O)cn1,0.069
11,COc1ccc(CN2C[C@@H]3CN(C(=O)[C@H]4CCCO4)C[C@@H]3C2=O)cc1,-0.0368
12,CCCN1CCC(N2CCN(c3cc(C)nc(COC)n3)CC2)CC1,-0.332
13,CCOC(C)c1nccn1CCC(=O)Nc1cc(C)on1 (stereo not given),10.1
14,Cc1ccc(O)c(CNc2cccc(CN3CCSCC3)c2)n1,-7.94
15,Cc1ccc(C)c(C(=O)N2CCN(C(=O)Cc3ccccn3)CC2)c1,-15.1
16,CCC(=O)N1CC[C@H]2[C@H](C[C@@H](Cn3cccn3)N2c2nccs2)C1,5.68
17,CC(=O)N1C[C@H](NC(=O)c2ccnc(N)c2)[C@@H](C(C)C)C1,8.64
18,COC(=O)CC(c1ccccc1)c1oc(C)cc(=O)c1O (stereo not given),26.7
19,COc1ccccc1[C@@H]1CN(Cc2csc(C(C)=O)c2)C[C@H]1C(=O)O,-4.75
20,COC(=O)c1ccoc1CN(C)Cc1cc(OC)c(OC)cc1C,-1.06
21,COCC(=O)N1CCC(C(=O)Nc2ccc(C(C)=O)cc2)CC1,1.73
22,CCCc1ccc(C(=O)N2CCn3c(nnc3C(C)C)C2)cc1,9.83

row,SMILES,cytotoxicity at 10 µM [%]
1,CC(C)(C)NC(=O)NC(=O)CNc1c(F)cccc1N1CCCC1,12.2
2,Cc1cnn(CC(C)NCc2csc(-c3ccsc3)n2)c1 (stereo not given),-6.79
3,CCOCC1CCCN(C(=O)NCc2ccc(-c3ccn[nH]3)cc2)C1 (stereo not given),-3.25
4,Cc1cnn(C2CCCN(C(=O)c3ccc(-n4cnnn4)cc3)C2)c1 (stereo not given),-4.57
5,COc1ccccc1N(C)S(=O)(=O)c1cc(C(=O)O)cs1,-5.82
6,N#Cc1cccc(C(=O)N2CC(c3nc(-c4ccc[nH]c4=O)no3)C2)c1,-4.13
7,CCN1Cc2cc(OC)ccc2N(CC(C)(C)O)CCC1=O,-12.2
8,OCC1(NCc2cnc(-c3ccsc3)s2)CCOCC1,-3.1
9,Cn1ccc2c(C(=O)NC3CN4CCC3CC4)cccc21 (stereo not given),-46.8
10,CCN1CCCC1CN(CCN(C)C)S(=O)(=O)c1ccccc1C#N (stereo not given),-8.58
11,NC(=O)c1cc(C2CCCN(C(=O)CCc3ccccn3)C2)n[nH]1 (stereo not given),-8.47
12,CCn1cc(CN2CCCN(C(=O)CCc3ccccc3)CC2)cn1,-7.9
13,Cc1cc(Nc2ccc3c(c2)CC(=O)N3)nc(C(C)C)n1,3.67
14,Cc1cnc(NC(=O)c2csc(NC3CCCC3)n2)s1,45.8
15,COc1ccc2[nH]nc(CN3CCC(C(C)N(C)C)CC3)c2c1 (stereo not given),-1.45
16,COCCn1c(-c2cccc(OC)c2)cnc1NC(=O)NCC(C)C,11.4
17,CC(C)N(C)Cc1cnc2n1CCN(CCc1ccccc1)C2,-4.58
18,Cn1ccc(CN2CCN(CC3CC3)CC2)cc1=O,-16.6
19,O=C(c1ccc2nncn2c1)N1CCCC(n2ccnc2)C1 (stereo not given),-1.14
20,Cn1c(=O)n(C)c2cc(NS(=O)(=O)Cc3ccccc3)ccc21,-4.62
21,CCCc1nc(C)c(C(=O)NC2CCN(CC(N)=O)CC2)s1,-6.3
22,CN(C)C(=O)CCC1CCCN(Cc2ccc(-c3cccnc3)cc2)C1 (stereo not given),4.96

row,SMILES,cytotoxicity at 10 µM [%]
1,O=C(C[C@@H]1COC[C@H]2CN(Cc3ccccc3)C[C@@H]12)N1CCCC1,2.03
2,O=C1NCCN(CC2CC2)C12CCN(Cc1ccccc1)CC2,-78.7
3,CCS(=O)(=O)N1C[C@@H](O)[C@H](Oc2cccc(F)c2)C1,-3.65
4,CCOCC1CCN(C(=O)Nc2ccc3c(c2)CCCN3C)C1 (stereo not given),10.1
5,CCN1CCN(S(=O)(=O)c2cnc(NC(C)=O)s2)CC1,1.37
6,CCc1nc2c(c(NC3CCC3)n1)CCN(C(=O)CO)CC2,5.42
7,COc1cc(C(=O)N(C)C(C)Cc2cc(C)ccn2)ccn1 (stereo not given),-9.57
8,O=C(c1ccc(Cl)c(Cl)c1)N1CCCC(n2cncn2)C1 (stereo not given),-5.16
9,NC(=O)CCNCc1c(Cl)cccc1N1CCCC1,8.15
10,Cc1ccc(N(C)S(=O)(=O)c2cc(C(=O)O)cs2)c(C)c1,1.82
11,COCCO[C@@H]1CCN(C(=O)c2ccc[nH]2)[C@H]1Cc1cnn(C)c1,-71.7
12,CNS(=O)(=O)CC1CCCN1c1ccc(Br)cn1 (stereo not given),3.1
13,CC(C)c1nc(-c2cc(C(=O)NCCN(C)C)c3ccccn23)cs1,4.77
14,CN1C[C@H]2CNC[C@@]2(C(=O)N2CCN(c3ncccc3C#N)CC2)C1,2.12
15,Cn1cc(NC(=O)CNC(=O)N2CCN(c3ccc(Cl)cc3)CC2)cn1,6.9
16,CN1CC(=O)N(c2cccc(F)c2)CC12CCN(Cc1ccccn1)C2 (stereo not given),2.49
17,CCc1nsc(N2CCN(C(=O)COc3ccccc3)CC2)n1,-3.49
18,COc1ccc(CSc2nnc(N)n2C2CC2)cc1F,5.11
19,CC(C)N(C)S(=O)(=O)N(C)Cc1ccc2c(c1)OCCO2,-2.84
20,O=C(c1ccc(-n2cccn2)nc1)N1CCC(Nc2cccnn2)CC1,-1.08
21,CC(=O)N(Cc1ncc(C)o1)C1CCN(Cc2nccn2C)C1 (stereo not given),6.57
22,Cc1ccc2oc(N3CCN(CC(=O)NC(C)C)CC3)nc2c1,-10.9

row,SMILES,cytotoxicity at 10 µM [%]
1,CNC(=O)c1cc2c(nc1NCC1CC1)CCN(c1ncccn1)CC2,0.283
2,CC(=O)N1CCc2nc(N(C)C)nc(NCCc3ccccc3)c2CC1,-2.38
3,CCN(CC)C(=O)C1CCN(c2ccc(Cl)cc2C#N)CC1,12.2
4,COc1cc(F)ccc1NC(=O)NC(C)C(=O)NC(C)(C)C (stereo not given),-6.1
5,CC(C)c1nc(COc2cccc3c2NC(=O)CO3)cs1,35.8
6,OCC(CO)Nc1ccc2c(Cl)ccc(Cl)c2n1,-3.04
7,COCc1ccccc1C(=O)NS(=O)(=O)CCCC#N,5.24
8,COc1ncccc1CNC(=O)N1CCC(CNC(C)=O)CC1,3.4
9,O=C(CSC1CCCC1)N1CCN(C(=O)C2CC2c2ccccc2)CC1 (stereo not given),-4.74
10,Fc1cccnc1Oc1cc(F)c(CN2CCCC2)c(Cl)c1,3.3
11,CC(=O)N1CCCC1c1nnn2cc(NCc3cccnc3)ccc12 (stereo not given),17.1
12,O=C(NCCc1cccc(F)c1)NCC(O)c1cccc(F)c1 (stereo not given),-13.1
13,COc1cc(-c2n[nH]c(CCN)n2)cc(OC)c1OC,-0.297
14,N#Cc1ccc(N2CCCN(CC(=O)N3CCNC(=O)C3)CC2)cc1,5.27
15,c1cnc(N2CCO[C@H]3CN(CC4CC4)C[C@H]32)nc1,5.03
16,CC(C)c1noc(-c2ccc(NCCCN3CCCC(O)C3)nc2)n1 (stereo not given),-6.87
17,CS(=O)(=O)N1CCc2ccc(=O)n(CC3CCOCC3)c2CC1,6.4
18,CCn1ccnc1CN1CCCN(C(=O)c2cnc(C)cn2)CC1,-12.3
19,Cc1cc(=O)[nH]c(NC2CCN(S(=O)(=O)c3ccccc3)CC2)n1,-3.02
20,CCCc1ncc(C(=O)c2ccc(OC)cc2)n1C,22.3
21,Cc1cccc2nc(C(=O)N3CCCC[C@]4(C)NC(=O)CC[C@H]34)cn12,-13.7
22,N#Cc1cccc(Oc2ccc(CN3CCCC3)cc2Cl)n1,-16

row,SMILES,cytotoxicity at 10 µM [%]
1,Cc1cc(C)c(CNC(=O)NCC2Cc3ccccc3O2)c(=O)[nH]1 (stereo not given),-5.21
2,O=C(NCc1ccc(-n2cncn2)nc1)c1ccc2c(c1)CCO2,-10.2
3,N#CC1(NC(=O)c2nccc3ccccc23)CCC2(CC1)OCCO2,2.48
4,COCc1nc(C(=O)N2CCCC(n3ccnc3C(C)C)C2)cs1 (stereo not given),-30.8
5,Cc1ccccc1N1CCN(C(=O)c2ncc(F)cc2F)C(C)C1 (stereo not given),11.4
6,CC[C@H](N)Cn1nc(-c2cccs2)oc1=O,1.75
7,COc1ccc(F)c(CN2CCCC(O)(CNCc3ncc[nH]3)C2=O)c1 (stereo not given),5.87
8,c1cc2c(cc1C[C@@H]1CC[C@H](CN3CCCOCC3)O1)OCO2,-12.9
9,O=C(Cc1cccc(O)c1)N1CCCC(O)(CN2CCCC2)CC1 (stereo not given),-4.68
10,Cc1cc(F)ccc1OC1(C(=O)O)CCN(Cc2c[nH]cn2)CC1,1.18
11,COCC1(C(=O)N[C@H]2CN(c3nnc(C)s3)C[C@@H]2C2CC2)CCC1,-129
12,O=C(Cn1cccn1)NCC1(c2ccccc2)CC1,3.13
13,Cc1c(F)cccc1S(=O)(=O)Nc1noc(C(C)C)n1,7.21
14,CCc1nnsc1C(=O)N(C)Cc1ccc(C)o1,-46.5
15,CCc1nc(CN(C)c2nccc(N3CCCC(O)C3)n2)no1 (stereo not given),0.324
16,CNc1cc2c(nn1)CCN(C(=O)c1ccoc1)C2,4.6
17,Cc1cc(CCC(=O)O)nc(C2CCCN2c2ccnc(C)n2)n1 (stereo not given),-8.12
18,O=C(NCCn1cccc1)c1c(O)cc(F)cc1F,-5.22
19,Cc1ccccc1C1(CNC(=O)c2ccc(S(C)(=O)=O)cc2)CC1,-7.16
20,CCn1ccnc1CN1CCN(c2ncnc3ccccc23)CC1,-1.8
21,CCn1ccnc1CN1CCN(CCCS(C)(=O)=O)CC1C (stereo not given),-194
22,c1cnn(CC2CN(c3ncnc4sccc34)CCO2)c1 (stereo not given),25.1
